In ChEMBL document CHEMBL3351232, “Flemingins G-O, cytotoxic and antioxidant constituents of the leaves of Flemingia grahamiana” (J Nat Prod, 2014):

Assays:
[1] = Antioxidant activity assessed as DPPH scavenging activity after 30 mins by spectrophotometry; assay type: physicochemical; conditions: 0.5 h; read-out: ED50 (the source's name)
In short: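 Samples prepared in double-distilled methanol at 320, 160, 80, 40, 20, 10, 5 and 2.5 μg/mL. 1.0 mL added to 2.0 mL of 76 μM DPPH in methanol, held 30 min at room temperature, remaining DPPH read at 517 nm. Control was methanol plus DPPH; quercetin served as positive control. EC50 (50% absorbance decrease) obtained from a plot of % scavenged versus initial concentration.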

[2] = tested on: MCF7; assay: Cytotoxicity against human MCF7 cells after 48 hrs by PrestoBlue cell viability assay; assay type: functional, cell-based; conditions: MCF7, 48 h
In short: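 MCF-7 cells grown in DMEM with 10% FBS, 2 mM L-glutamine, penicillin and streptomycin, 37 °C, 5% CO2. Seeded for exponential growth, then after 24 h switched to medium containing compound or DMSO vehicle (0.1% or 1.0% v/v). Viability read by PrestoBlue fluorescence after 48 h, as % of vehicle control. Six replicates, at least three independent experiments, means ± SE.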

[3] = Activity index, ratio of compound ED50 to quercetin ED50 for antioxidant activity assessed as DPPH scavenging activity after 30 mins by spectrophotometry

EC50 [1]	SMILES	IC50 [2]	Ratio ED50 [3]
7.8 µM	CC(C)=CCCC1(C)C=Cc2c(O)c(C(=O)/C=C/c3c(O)cccc3O)cc(O)c2O1 (stereo not given)	> 237 µM	3.1
–	C=C(C)C(O)CCC1(C)C=Cc2c(O)c(C(=O)/C=C/c3ccccc3O)cc(O)c2O1 (mixture of isomers)	> 236 µM	–
8.9 µM	C=C(C)C(O)CCC1(C)C=Cc2c(O)c(C(=O)/C=C/c3c(O)cccc3O)cc(O)c2O1 (stereo not given)	–	3.5
4.4 µM	CC(C)=CCCC1(C)C=Cc2c(O)c(C(=O)/C=C/c3ccccc3O)cc(O)c2O1 (stereo not given)	8.9 µM	1.8
8.3 µM	C=C(C)C(O)CCC1(C)C=Cc2c(O)c(C(=O)/C=C/c3cc(O)ccc3O)cc(O)c2O1 (stereo not given)	221 µM	3.3
–	Cc1cc(O)c2c(c1)C(=O)c1cc(O)cc(O)c1C2=O [EMODIN]	317 µM	–
–	CC(C)(O)/C=C/CC1(C)C=Cc2c(O)c(C(=O)/C=C/c3cc(O)ccc3O)cc(O)c2O1 (stereo not given)	> 228 µM	–
–	CC(C)(O)/C=C/CC1(C)C=Cc2c(O)c(C(=O)/C=C/c3ccccc3O)cc(O)c2O1 (stereo not given)	> 236 µM	–
–	CC(C)n1nc(C#Cc2ccncc2)c2c(N)ncnc21	5 µM	–
5.9 µM	CC(C)=CCCC1(C)C=Cc2c(O)c(C(=O)/C=C/c3cc(O)ccc3O)cc(O)c2O1 (stereo not given)	7.6 µM	2.4

SMILES	EC50 [1]	IC50 [2]	Ratio ED50 [3]
O=c1c(O)c(-c2ccc(O)c(O)c2)oc2cc(O)cc(O)c12 [QUERCETIN]	2.5 µM	–	–
